# “And” between values parts separate entries of the source, which are not always exact repeats. Equal entries are not always repeated.
# Tested on: HEK-293T
# Assay: Multiplex assay against HEK293T
# Type: toxicity, cell-based
# Conditions: human, number of replicates 2
# Procedure, shortened: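 Hoechst33342, BioTracker Green Microtubule Cytoskeleton Dye, MitoTracker Red and Annexin V Alexa Fluor 680 were added to live cells at seeding, and imaging on a CQ1 microscope at 37°C and 5% CO2 followed compound addition. Gating by CellPathfinder machine learning separated cells into Hoechst high-intensity objects or normal cells, then normal cells into healthy, pyknosed or fragmented nuclei, then pyknosed cells into mitotic or apoptotic. Per cents of healthy-nucleus cells are reported for the tubulin, mitochondrial-mass and membrane-permeability phenotypes.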
# [1] = 12 h, 1 µM, compound concentration 1 uM
# [2] = 12 h, 10 µM, compound concentration 10 uM
# [3] = 24 h, 1 µM, compound concentration 1 uM
# [4] = 24 h, 10 µM, compound concentration 10 uM
# [5] = 48 h, 1 µM, compound concentration 1 uM
# [6] = 48 h, 10 µM, compound concentration 10 uM
compound,measurement,setting,value
O=C1NC(=O)C(c2ccccc2[N+](=O)[O-])=C1Nc1ccc(O)c(Cl)c1,Population Apoptotic (%),[1],41% and 45%
same,Population Fragmented Nuclei (%),[1],4% and 2%
same,Population Healthy Nuclei (%),[1],82% and 83%
same,Population Hoechst High Intensity Objects (%),[1],6% and 3%
same,Population Membrane Permeable-Phenotype (%),[1],2%
same,Population Mitochondria Different-Phenotype (%),[1],11% and 12%
same,Population Mitotic Cells (%),[1],58% and 54%
same,Population Normal (%),[1],93% and 96%
same,Population Pyknosed Nuclei (%),[1],13%
same,Population Tubulin-Different-Phenotype (%),[1],41%
same,Total Cell Count,[1],694 and 574
same,Population Apoptotic (%),[2],32% and 38%
same,Population Fragmented Nuclei (%),[2],6% and 5%
same,Population Healthy Nuclei (%),[2],82% and 87%
same,Population Hoechst High Intensity Objects (%),[2],4% and 7%
same,Population Membrane Permeable-Phenotype (%),[2],6% and 4%
same,Population Mitochondria Different-Phenotype (%),[2],8% and 5%
same,Population Mitotic Cells (%),[2],67% and 61%
same,Population Normal (%),[2],95% and 92%
same,Population Pyknosed Nuclei (%),[2],11% and 7%
same,Population Tubulin-Different-Phenotype (%),[2],34% and 31%
same,Total Cell Count,[2],496 and 670
same,Population Apoptotic (%),[3],40% and 37%
same,Population Fragmented Nuclei (%),[3],4% and 3%
same,Population Healthy Nuclei (%),[3],86% and 88%
same,Population Hoechst High Intensity Objects (%),[3],5% and 7%
same,Population Membrane Permeable-Phenotype (%),[3],2%
same,Population Mitochondria Different-Phenotype (%),[3],3% and 5%
same,Population Mitotic Cells (%),[3],59% and 62%
same,Population Normal (%),[3],94% and 92%
same,Population Pyknosed Nuclei (%),[3],8%
same,Population Tubulin-Different-Phenotype (%),[3],22% and 24%
same,Total Cell Count,[3],1100 and 894
same,Population Apoptotic (%),[4],26% and 19%
same,Population Fragmented Nuclei (%),[4],4% and 8%
same,Population Healthy Nuclei (%),[4],89% and 83%
same,Population Hoechst High Intensity Objects (%),[4],5% and 7%
same,Population Membrane Permeable-Phenotype (%),[4],5% and 3%
same,Population Mitochondria Different-Phenotype (%),[4],2% and 1%
same,Population Mitotic Cells (%),[4],73% and 80%
same,Population Normal (%),[4],94% and 92%
same,Population Pyknosed Nuclei (%),[4],6% and 7%
same,Population Tubulin-Different-Phenotype (%),[4],14% and 18%
same,Total Cell Count,[4],721 and 1015
same,Population Apoptotic (%),[5],14% and 15%
same,Population Fragmented Nuclei (%),[5],13% and 9%
same,Population Healthy Nuclei (%),[5],83% and 87%
same,Population Hoechst High Intensity Objects (%),[5],7% and 9%
same,Population Membrane Permeable-Phenotype (%),[5],5% and 4%
same,Population Mitochondria Different-Phenotype (%),[5],0%
same,Population Mitotic Cells (%),[5],85% and 84%
same,Population Normal (%),[5],92% and 90%
same,Population Pyknosed Nuclei (%),[5],2% and 3%
same,Population Tubulin-Different-Phenotype (%),[5],12% and 11%
same,Total Cell Count,[5],2762 and 1997
same,Population Apoptotic (%),[6],11% and 2%
same,Population Fragmented Nuclei (%),[6],14% and 21%
same,Population Healthy Nuclei (%),[6],82% and 77%
same,Population Hoechst High Intensity Objects (%),[6],6% and 9%
same,Population Membrane Permeable-Phenotype (%),[6],7% and 8%
same,Population Mitochondria Different-Phenotype (%),[6],0%
same,Population Mitotic Cells (%),[6],88% and 97%
same,Population Normal (%),[6],93% and 90%
same,Population Pyknosed Nuclei (%),[6],3% and 1%
same,Population Tubulin-Different-Phenotype (%),[6],7%
same,Total Cell Count,[6],1557 and 2547
CC(C)c1c(NC(=O)Nc2ccc(Cl)cc2)c(=O)n(-c2ccccc2)n1C,Population Apoptotic (%),[1],40% and 36%
same,Population Fragmented Nuclei (%),[1],3% and 2%
same,Population Healthy Nuclei (%),[1],85% and 86%
same,Population Hoechst High Intensity Objects (%),[1],6% and 5%
same,Population Membrane Permeable-Phenotype (%),[1],3% and 2%
same,Population Mitochondria Different-Phenotype (%),[1],11% and 14%
same,Population Mitotic Cells (%),[1],59% and 63%
same,Population Normal (%),[1],93% and 94%
same,Population Pyknosed Nuclei (%),[1],10% and 11%
same,Population Tubulin-Different-Phenotype (%),[1],48% and 50%
same,Total Cell Count,[1],880 and 697
same,Population Apoptotic (%),[2],49% and 41%
same,Population Fragmented Nuclei (%),[2],2% and 4%
same,Population Healthy Nuclei (%),[2],86% and 81%
same,Population Hoechst High Intensity Objects (%),[2],8% and 4%
same,Population Membrane Permeable-Phenotype (%),[2],4% and 6%
same,Population Mitochondria Different-Phenotype (%),[2],14% and 18%
same,Population Mitotic Cells (%),[2],50% and 58%
same,Population Normal (%),[2],91% and 95%
same,Population Pyknosed Nuclei (%),[2],11% and 14%
same,Population Tubulin-Different-Phenotype (%),[2],57% and 50%
same,Total Cell Count,[2],669 and 576
same,Population Apoptotic (%),[3],36% and 39%
same,Population Fragmented Nuclei (%),[3],5%
same,Population Healthy Nuclei (%),[3],87% and 88%
same,Population Hoechst High Intensity Objects (%),[3],8%
same,Population Membrane Permeable-Phenotype (%),[3],4% and 3%
same,Population Mitochondria Different-Phenotype (%),[3],3% and 5%
same,Population Mitotic Cells (%),[3],63% and 60%
same,Population Normal (%),[3],91%
same,Population Pyknosed Nuclei (%),[3],6% and 5%
same,Population Tubulin-Different-Phenotype (%),[3],27% and 32%
same,Total Cell Count,[3],1449 and 1121
same,Population Apoptotic (%),[4],54% and 40%
same,Population Fragmented Nuclei (%),[4],6%
same,Population Healthy Nuclei (%),[4],85% and 83%
same,Population Hoechst High Intensity Objects (%),[4],8% and 5%
same,Population Membrane Permeable-Phenotype (%),[4],3%
same,Population Mitochondria Different-Phenotype (%),[4],5% and 8%
same,Population Mitotic Cells (%),[4],45% and 59%
same,Population Normal (%),[4],91% and 94%
same,Population Pyknosed Nuclei (%),[4],7% and 10%
same,Population Tubulin-Different-Phenotype (%),[4],37% and 33%
same,Total Cell Count,[4],1033 and 815
same,Population Apoptotic (%),[5],10% and 15%
same,Population Fragmented Nuclei (%),[5],14% and 10%
same,Population Healthy Nuclei (%),[5],83% and 86%
same,Population Hoechst High Intensity Objects (%),[5],9% and 10%
same,Population Membrane Permeable-Phenotype (%),[5],5% and 3%
same,Population Mitochondria Different-Phenotype (%),[5],0%
same,Population Mitotic Cells (%),[5],89% and 84%
same,Population Normal (%),[5],90% and 89%
same,Population Pyknosed Nuclei (%),[5],2% and 3%
same,Population Tubulin-Different-Phenotype (%),[5],13% and 15%
same,Total Cell Count,[5],3573 and 2488
same,Population Apoptotic (%),[6],16% and 17%
same,Population Fragmented Nuclei (%),[6],15% and 13%
same,Population Healthy Nuclei (%),[6],81% and 83%
same,Population Hoechst High Intensity Objects (%),[6],8% and 9%
same,Population Membrane Permeable-Phenotype (%),[6],7% and 4%
same,Population Mitochondria Different-Phenotype (%),[6],0% and 1%
same,Population Mitotic Cells (%),[6],83% and 82%
same,Population Normal (%),[6],91% and 90%
same,Population Pyknosed Nuclei (%),[6],3% and 2%
same,Population Tubulin-Different-Phenotype (%),[6],19% and 15%
same,Total Cell Count,[6],2549 and 1775

# Reference: ChEMBL document CHEMBL5303300, “EUbOPEN Chemogenomics Library - Multiplex” (2023)
